From ChEMBL document CHEMBL4513216, “Probing the Open Global Health Chemical Diversity Library for Multistage-Active Starting Points for Next-Generation Antimalarials” (ACS Infect Dis, 2020) come the findings set out here.

The data set can be described thus: Toxicity liver stage against HepG2, at 10uM. It counts as cell-based. Further details: test concentration 10 uM, cell line HepG2-A16-CD81EGFP. The note with it: human, HepG2-A16-CD81EGFP cells; read-out: INHIBITION
The method, boiled down:
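Uninfected HepG2-A16-CD81EGFP cells, 3 × 10^3 per well, 1536-well, plated on prespotted compound at 10 μM final, parasite-free screening media added to match infected plates; puromycin 10 μM positive, DMSO 0.5% negative; run in parallel with 48 h PbLuc assay at 37 °C, 5% CO2; viability by CellTiter-Glo luminescence, normalized to controls.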
As for `O=C(c1c[nH]nc1-c1cccc(F)c1)N1CCNC(c2ccccc2)C1` (stereo not drawn), the cytotoxicity at 10 µM was -3.68%.
In the case of `O=C(Nc1cccs1)N1CC(c2nc(C3CC3)no2)C1`, the cytotoxicity at 10 µM was -0.921%.
Regarding `CCCc1cc(C(=O)N[C@@H]2CC[C@@H](N3CCOCC3)[C@@H]2O)no1`, the cytotoxicity at 10 µM was -3.59%.
For `Cn1c(N2CCOCC2)nc2cc(C(=O)N3CCCOCC3)ccc21`, the cytotoxicity at 10 µM is -1.29%.
As for `Cc1noc(C)c1CN(C)CC(=O)Nc1ccnn1C(C)C1CC1` (stereo not drawn), the cytotoxicity at 10 µM is -2.82%.
Turning to `COc1ccc(-c2noc(Cn3cc4c(n3)CCC4)n2)c(OC)c1OC`, the cytotoxicity at 10 µM was 4.7%.
Take `Cc1cn2c(n1)CCC(NC(=O)c1ccc(OCC3CC3)nc1)C2` (stereo not drawn): the cytotoxicity at 10 µM is -9.47%.
Regarding `CS(=O)(=O)N1CCCC1c1cccc(Nc2nccs2)n1` (stereo not drawn), the cytotoxicity at 10 µM is -33.4%.
Regarding `O[C@H]1CC[C@@H](Cc2cc(-c3ccccn3)on2)O[C@@H]1CNCC1CC1`, the cytotoxicity at 10 µM was -4.05%.
With `Cc1cc(C(=O)N2CCC3(CCN3Cc3ccc(F)cc3)C2)no1` (stereo not drawn), the cytotoxicity at 10 µM was determined as 4.29%.
As to `CC(=O)NCc1ccc(C(=O)N2CCCC(n3cncn3)C2)o1` (stereo not drawn), the cytotoxicity at 10 µM came to 17.1%.
For the compound `CC(=O)Nc1ccc2c(c1)CN(C(=O)c1ccco1)CC2`, the cytotoxicity at 10 µM came to 6.17%.
For `Cc1ccsc1C(=O)NCC1COCc2c(C)nnn2C1` (stereo not drawn), the cytotoxicity at 10 µM was -3.51%.
For the compound `CC(CN1CCOCC1)n1cncc1-c1ccc2c(c1)CCCN2C` (stereo not drawn), the cytotoxicity at 10 µM turned out to be 12.3%.
As for `Cn1c(CS(=O)(=O)Cc2cccc(Cl)c2)cc(=O)n(C)c1=O`, the cytotoxicity at 10 µM came to 8.17%.
For `Cc1cc(CSCc2cc(C)on2)on1` the value was 6.42%; for `COc1cc(C(C)=O)ccc1OCC(=O)N(C)Cc1cnn(C)c1`, -3.88%; for `CCc1c(C)nc2n(c1=O)CC(C(=O)Nc1ccccc1C)CS2` (stereo not drawn), -1.38%.
For `CC(C)Oc1cccc(C(=O)C2CCCN(C(=O)c3ncn[nH]3)C2)c1` (stereo not drawn) the value was -7.53%; for `CN(C)c1nc(N)nc(CN2CCCC2c2ccsc2)n1` (stereo not drawn), -19.6%; for `OCCCN1CCc2[nH]nc(C(c3ccccc3)c3ccccc3)c2C1`, -0.869%.
For `COCCC(=O)Nc1nc2c(OC)cc(F)cc2s1` the value was -0.327%; for `CCn1c(N)nc2cc(C(=O)N3CCCN(C)CC3)cnc21`, -2.43%.
Take `COc1ccc(C2Nc3cc(Cl)ccc3C3=NCCN32)cc1OC` (stereo not drawn): the cytotoxicity at 10 µM was determined as 1.05%.
Consider `CNC(=O)Cn1ccc2ccc(NC(=O)C(C)CSC)cc21` (stereo not drawn), for which the cytotoxicity at 10 µM is -1.1%.
As to `O=C(Cc1ccc(-n2cccn2)cc1)N1CCN2CCCCC2C1` (stereo not drawn), the cytotoxicity at 10 µM amounted to 4.31%.
With `CN(CCc1ccc2c(c1)CCO2)CC1CCS(=O)(=O)C1` (stereo not drawn), the cytotoxicity at 10 µM worked out at 7.33%.
On to `Cn1nc(Br)c2c(NCCSCCCO)ncnc21`, for which the cytotoxicity at 10 µM was 14.5%.
Then `CC(C)(CO)N1CCN(S(=O)(=O)CCCF)CC1`, with -4.3%; and `Cc1oncc1C(=O)NCC(c1ccccc1Cl)N1CCOCC1` (stereo not drawn), with 10.7%.
For `CCc1c(C)nc(C2CCCN2C(=O)c2cc(C)no2)nc1O` (stereo not drawn) the value was -5.75%.
In the case of `CCN1CC(C(=O)NC(C)(C)C(=O)OC)CC1=O` (stereo not drawn), the cytotoxicity at 10 µM was -143%.
Then `COCCNC(=O)c1cc(C)nc(C2CCN(C)CC2)n1`, with -2.48%; and `C=C(C)Cn1nc(C)c(CN2CCN(C3CCCCC3)C(=O)C2)c1C`, with 4.59%; and `Cc1ccc(C(=O)N2CCCC2c2nnc3n2CCCCC3)o1` (stereo not drawn), with -6.05%.
For `Cc1ccc2c(c1)c(CNC(=O)C1CCN(CC(N)=O)CC1)nn2C` the value was -3.17%.
In the case of `CCOCCn1nnc(C2(NC(=O)c3ccccc3)CCCC2)n1`, the cytotoxicity at 10 µM is 21.9%.
On to `c1cnc(NC2COC3(CCN(Cc4ccoc4)CC3)C2)nc1` (stereo not drawn), for which the cytotoxicity at 10 µM came out at 2.11%.
With `CN(C)[C@@H]1CCN(CC2CC2)[C@H]1Cc1cnn(C)c1`, the cytotoxicity at 10 µM was -76.9%.
`CN(C)C(=O)C1CCCN1CCCNC(=O)c1ccccc1F` (stereo not drawn): the cytotoxicity at 10 µM was -20.2%.
Then `CCn1nc(C)cc1C(=O)NCc1cccnc1N(C)C`, with -5.54%.
`COCCN1CCO[C@@H]2CN(Cc3sccc3C)C[C@@H]2C1`: the cytotoxicity at 10 µM was -1.34%.
Then `CCNC(=O)[C@@H]1C[C@H](N)CN1Cc1ccc2cccc(Cl)c2n1`, with 5.91%; and `CCC1CC(=O)NCc2nc3sc(C)cn3c21` (stereo not drawn), with 5.27%.
On to `CNC(=O)CCCNc1cc(C)nc2cc(C)nn12`, for which the cytotoxicity at 10 µM was -5.97%.
Take `Cc1noc([C@@H]2C[C@H](NC(=O)Nc3cccc(F)c3)CN2C)n1`: the cytotoxicity at 10 µM is -2.17%.
As for `CN1CCN(C(=O)c2occc2CN2C(=O)Cc3ccccc32)CC1`, the cytotoxicity at 10 µM is -1.89%.
For `CC(=O)NC1CCN(c2cc(-c3ccccc3)nc3c(C)c(C)nn23)C1` (stereo not drawn) the value was -3.98%; for `COc1ccc(F)cc1CN1CCC(O)(CN2CCCCC2)C1` (stereo not drawn), -12%; for `c1cnc2c(c1)cc(C1CCOCC1)n2CCN1CCOCC1`, 0.487%.
As to `Cc1cc(C2CCC2)nc(NCC(C)(C)N2CCCC2)n1`, the cytotoxicity at 10 µM was -0.21%.
As to `N#Cc1ccccc1NC(=O)C1CN(C(=O)c2ccc3c(c2)OCO3)C1`, the cytotoxicity at 10 µM was -8.64%.
For `Oc1ccccc1-c1n[nH]c(C2CC2)n1`, the cytotoxicity at 10 µM was 5.84%.
For `CC(C(=O)NCC(C)(C)c1ccc2c(c1)OCO2)n1ccnc1` (stereo not drawn) the value was 6.36%; for `CCc1cc(NC2CCN(CC(N)=O)CC2)nc(N2CCCCC2)n1`, -4.75%; for `NC1(c2nc(-c3cccs3)cc(=O)[nH]2)CCCC1`, 4.19%.
For `O=C(c1ccnn1-c1ccc2ccccn12)N1CCOCC1`, the cytotoxicity at 10 µM is -108%.
As to `Cc1cc(NCC2CC(=O)Nc3ccccc32)nc(C)n1` (stereo not drawn), the cytotoxicity at 10 µM was found to be 0.344%.
For `Cc1cc(C)c(C(=O)N[C@H](C(N)=O)c2ccccc2)c(=O)[nH]1`, the cytotoxicity at 10 µM was -2.06%.
For `Cc1nn(C)c(C)c1CCC(=O)OCC(=O)N1CCc2sccc2C1` the value was 0.927%; for `OCC1CCCN1c1cc(N2CCC(OC3CCCC3)CC2)ncn1` (stereo not drawn), -2.43%; for `CSc1ccc(OC(C)C(=O)Nc2c(C)n[nH]c2C)cc1` (stereo not drawn), 6.8%.
Turning to `NC(=O)c1nc2c(s1)CCN(Cc1ccccc1)CC2`, the cytotoxicity at 10 µM stood at 9.61%.
For `O=C(Nc1cccc(-c2cscn2)c1)N1CCC2(CC1)CC(O)CO2` (stereo not drawn) the value was -3.13%; for `Fc1cccc(-c2nnn3c2COC(CNCc2ccsc2)C3)c1` (stereo not drawn), -1.52%.
For the compound `O=C(NCCc1cccs1)[C@]12COC[C@H]1CN(Cc1ccccn1)C2`, the cytotoxicity at 10 µM is -105%.
In the case of `CC1CCN(S(=O)(=O)c2ccc(C(=O)N3CCSCC3)cc2)CC1`, the cytotoxicity at 10 µM came out at 9.54%.
For `CN1C(=O)CCC12CCN(Cc1ccco1)CC2`, the cytotoxicity at 10 µM was determined as 1.61%.
Regarding `CCN(C)Cc1cnc(S(=O)(=O)CC)n1CCOC`, the cytotoxicity at 10 µM is 4.38%.
Take `COc1ccc(-c2nc(C#N)c(N(C)C)o2)cc1OC`: the cytotoxicity at 10 µM was -4.91%.
For `Cc1ccc(N2CCN(C(=O)COc3ccccc3)CC2)nn1`, the cytotoxicity at 10 µM is -14.6%.
On to `NC(=O)c1cc(C2CCCN(C(=O)CCc3ccncc3)C2)n[nH]1` (stereo not drawn), for which the cytotoxicity at 10 µM was -8.99%.
As for `Nc1nc2c(c3c1C(=O)NC3=O)CCC2`, the cytotoxicity at 10 µM is -4.21%.
Then `CCC(C(=O)N(Cc1ccccn1)C1CCCCC1)n1cccn1` (stereo not drawn), with -45.3%; and `Cc1nn(CC(=O)NCc2cc3n(n2)CCCN(CC(C)C)C3)cc1Cl`, with 1.95%; and `Cc1cnn(CCC(=O)N2CCC3(CCC(=O)N(CC4CC4)C3)CC2)c1`, with -2.62%.
Take `Cn1cc(C(=O)N2CCCN(C3Cc4ccccc4C3)CC2)cn1`: the cytotoxicity at 10 µM is -3.68%.
Then `O=C(c1ccc2c(c1)OCO2)N1CCN2C(=O)NC[C@H]2C1`, with 2.02%.
Then `Cc1ccc(CN2CCc3nnc(CN4CCCC4=O)n3CC2)s1`, with 1.02%; and `COc1ccc(C2CCCN2Cc2ccc(S(=O)(=O)N(C)C)o2)cc1` (stereo not drawn), with -5%.
On to `Clc1cncc(N2CCCC2c2nnc3n2CCCCC3)n1` (stereo not drawn), for which the cytotoxicity at 10 µM was -7.44%.
Take `Fc1ccc(F)c(CN2CCC(c3cnccn3)CC2)c1`: the cytotoxicity at 10 µM is -1.61%.
On to `Cc1cc(C)c2ncc(C#N)c(NC3CCN(CC(N)=O)CC3)c2c1`, for which the cytotoxicity at 10 µM was -4.38%.
For the compound `COc1ccccc1N1CCC(CNCc2c(C)nn(C)c2OC)C1` (stereo not drawn), the cytotoxicity at 10 µM is 5.28%.
For `O=C(c1csc(-c2ccccn2)n1)N1CCCC1Cn1cccn1` (stereo not drawn) the value was -3.69%; for `CC(=O)N1CCC(C(=O)NCCN2CCC(C)CC2)CC1`, 12.8%.
With `CC(=O)N1CCN(CCOc2ccc(F)cc2)CC(C(N)=O)C1` (stereo not drawn), the cytotoxicity at 10 µM was -38.9%.
For the compound `CC1CCCN(c2ccccc2OCC(=O)NC2CC2)C1` (stereo not drawn), the cytotoxicity at 10 µM was 10.1%.
For `O=C1C(Nc2nccn3cnnc23)CCN1c1cccc(Cl)c1` (stereo not drawn), the cytotoxicity at 10 µM was -1.7%.
For the compound `COc1ccc(Cl)cc1NC(=O)N1CCc2nc(NC(C)=O)sc2C1`, the cytotoxicity at 10 µM was determined as 12.1%.
For `CNC(=O)CN1CCOCC2(CN(CCC(F)(F)F)CCO2)C1` (stereo not drawn) the value was 3.59%.
As to `Cc1cc(CN(C)S(=O)(=O)N2CCCC2c2ccc(C)o2)no1` (stereo not drawn), the cytotoxicity at 10 µM is 3.33%.
Turning to `CCc1ccc(CN(C)c2ccc(-c3nc(COC)no3)cn2)nc1`, the cytotoxicity at 10 µM was -2.68%.
Consider `CN(Cc1ccc(C(=O)O)cc1)C(=O)c1sccc1OC(F)F`, for which the cytotoxicity at 10 µM was -6.59%.
Consider `Cc1noc(C)c1CN(C)C(=O)NCCOc1ccc(F)cc1F`, for which the cytotoxicity at 10 µM was -0.0414%.
As for `CC(C)(C)OC(=O)Cn1cccc(S(=O)(=O)N2CCCC2)c1=O`, the cytotoxicity at 10 µM was found to be 5.54%.
Take `Fc1cccc(-c2nc(CN3CCCCC3Cn3cncn3)co2)c1` (stereo not drawn): the cytotoxicity at 10 µM was -12.8%.
With `Cc1ccc(C(=O)NS(=O)(=O)c2c(Cl)cccc2Cl)c(=O)[nH]1`, the cytotoxicity at 10 µM is -0.855%.
